Results taken from ChEMBL document CHEMBL3351861, “New synthetic sulfone derivatives inhibit growth, adhesion and the leucine arylamidase APE2 gene expression of Candida albicans in vitro” (2015).
Values after ≈ are worked out from the molar mass of the structure shown.

What was measured:
Candida albicans [1] = assay: Reduction in APE2 gene expression in compound pre-treated Candida albicans CAI4 expressing delta-cph1 gene grown on human Caco2 cells monolayer at 16 ug/ml pre-treated for 2 hrs measured after 6 hrs by RT-PCR method; format: functional, Caco-2
Procedure, shortened: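 Blastoconidia are pre-incubated 2 h with 16 µg/ml sulfone in RPMI. They are then washed, resuspended in RPMI and placed on Caco-2 monolayers at 37°C, with RNA taken at 6 or 18 h. Real-time RT-PCR uses SYBR Green with 250 nM primers and 60 ng cDNA: 95°C 15 min, then 45 cycles of 94°C 15 s and 60°C 1 min, plus a melt curve. APE2 is normalized to ACT1 by 2^-ΔΔCt with 90028 as calibrator; three experiments.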

Candida albicans [2] = assay: Antifungal activity against Candida albicans CAI4 expressing delta-cph1 (CPH1) gene assessed as growth inhibition at 0.25 ug/ml by CLSI M27-A3 method; format: functional; settings: read-out: GI
Procedure, shortened: (§1)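 CLSI M27-A3 broth microdilution in RPMI, read after 48 h. Strains pre-grown 18 h in YEPD at 30°C. Final inoculum 0.5×10^2–2.5×10^3 cells/ml. Two-fold dilutions in RPMI came from a 1600 µg/ml stock in water with 9% DMSO; final DMSO was 0.09%. OD405 read, % inhibition = 100 − (CTW−SCW)/(GCW−SCW). Triplicate on three occasions, mean±SD.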

Candida albicans [3] = assay: Inhibition of cell adhesion of compound pre-treated Candida albicans CAI4 expressing delta-cph1 (CPH1) gene to human Caco2 cells assessed as cell adhesion level at 16 ug/ml pre-incubated for 18 hrs by colony counting method (reference value: 5.37 +/- 12.4%); format: functional, Caco-2; design: scale not given: the % may be the effect or the level left
Candida albicans [4] = assay: Antifungal activity against Candida albicans CAI4 expressing delta-cph1/delta-efg1 gene assessed as growth inhibition at 2 ug/ml by CLSI M27-A3 method; format: functional; settings: read-out: GI; procedure, shortened: as §1
Candida albicans [5] = assay: Reduction in APE2 gene expression in compound pre-treated Candida albicans CAI4 expressing delta-efg1 (EFG1) gene grown on human Caco2 cells monolayer at 16 ug/ml pre-treated for 2 hrs measured after 18 hrs by RT-PCR method; format: functional, Caco-2
Procedure, shortened: (§2)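 Caco-2 was seeded at 1.2×10^5 cells/ml in EMEM (10% FCS, 1 mM pyruvate, no antibiotics) for 18 h at 37°C, 5% CO2. Yeast (10^4 cfu/ml) was pre-incubated 2 h in RPMI with 16 µg/ml sulfone, washed, resuspended in RPMI and inoculated onto the monolayer at 37°C. APE2 mRNA was measured by SYBR qPCR against ACT1 (2^-ΔΔCt, 90028 calibrator), in triplicate.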

Candida albicans [6] = assay: Inhibition of cell adhesion of compound pre-treated Candida albicans 90028 to human Caco2 cells assessed as cell adhesion level at 16 ug/ml pre-incubated for 18 hrs by colony counting method (reference value: 1.58 +/- 0.67%); format: functional, Caco-2; design: scale not given: the % may be the effect or the level left
Candida albicans [7] = assay: Antifungal activity against Candida albicans CAI4 expressing delta-cph1 gene assessed as growth inhibition at 2 ug/ml by CLSI M27-A3 method; format: functional; settings: read-out: GI; procedure, shortened: as §1
Candida albicans [8] = assay: Antifungal activity against Candida albicans CAI4 expressing delta-cph1 gene assessed as growth inhibition at 0.25 ug/ml by CLSI M27-A3 method; format: functional; settings: read-out: GI; procedure, shortened: as §1
Candida albicans [9] = assay: Antifungal activity against Candida albicans CAI4 expressing delta-cph1/delta-efg1 (EFG1) gene assessed as growth inhibition at 8 ug/ml by CLSI M27-A3 method; format: functional; settings: read-out: GI; procedure, shortened: as §1
Candida albicans [10] = assay: Antifungal activity against Candida albicans CAI4 expressing delta-cph1/delta-efg1 (EFG1) gene assessed as growth inhibition at 0.5 ug/ml by CLSI M27-A3 method; format: functional; settings: read-out: GI; procedure, shortened: as §1
Candida albicans [11] = assay: Antifungal activity against Candida albicans CAI4 expressing delta-efg1 (EFG1) gene assessed as growth inhibition at 4 ug/ml by CLSI M27-A3 method; format: functional; settings: read-out: GI; procedure, shortened: as §1
Candida albicans [12] = assay: Reduction in APE2 gene expression in compound pre-treated Candida albicans CAI4 expressing delta-efg1 gene grown on human Caco2 cells monolayer at 16 ug/ml pre-treated for 2 hrs measured after 6 hrs by RT-PCR method; format: functional, Caco-2; procedure, shortened: as §2
Candida albicans [13] = assay: Antifungal activity against Candida albicans 90028 assessed as growth inhibition at 8 ug/ml by CLSI M27-A3 method; format: functional; settings: read-out: GI; procedure, shortened: as §1
Candida albicans [14] = assay: Antifungal activity against Candida albicans 90028 assessed as growth inhibition at by CLSI M27-A3 method; format: functional
Candida albicans [15] = assay: Inhibition of cell adhesion of compound pre-treated Candida albicans SC5314 to human Caco2 cells assessed as cell adhesion level at 8 ug/ml pre-incubated for 2 hrs by colony counting method (reference value: 1.1 +/- 1.1%); design: scale not given: the % may be the effect or the level left
Candida albicans [16] = assay: Inhibition of cell adhesion of compound pre-treated Candida albicans 90028 to human Caco2 cells assessed as cell adhesion level at 4 ug/ml pre-incubated for 18 hrs by colony counting method (reference value: 1.58 +/- 0.67%); format: functional, Caco-2; design: scale not given: the % may be the effect or the level left
Candida albicans [17] = assay: Antifungal activity against Candida albicans CAI4 expressing delta-cph1 (CPH1) gene assessed as growth inhibition at 16 ug/ml by CLSI M27-A3 method; format: functional; settings: read-out: GI; procedure, shortened: as §1
Candida albicans [18] = assay: Inhibition of cell adhesion of compound pre-treated Candida albicans CAI4 expressing delta-cph1/delta-efg1 (EFG1) gene to human Caco2 cells assessed as cell adhesion level at 8 ug/ml pre-incubated for 18 hrs by colony counting method (reference value: 1.24 +/- 1.06%); format: functional, Caco-2; design: scale not given: the % may be the effect or the level left
Candida albicans [19] = assay: Antifungal activity against Candida albicans CAI4 expressing delta-efg1 gene assessed as growth inhibition at 2 ug/ml by CLSI M27-A3 method; format: functional; settings: read-out: GI
Procedure, shortened: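 CLSI M27-A3 broth microdilution in RPMI. Final inoculum 0.5×10^2 to 2.5×10^3 cells/ml. Seven two-fold concentrations from 0.25 to 16 µg/ml, with DMSO held at 0.09% (v/v) in all wells. Compound-free growth controls and sterility controls are run for each strain. […] Triplicate on three occasions.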

Candida albicans [20] = assay: Antifungal activity against Candida albicans CAI4 expressing delta-cph1 (CPH1) gene assessed as growth inhibition at 1 ug/ml by CLSI M27-A3 method; format: functional; settings: read-out: GI; procedure, shortened: as §1
Candida albicans [21] = assay: Antifungal activity against Candida albicans CAI4 expressing delta-cph1/delta-efg1 gene assessed as growth inhibition at 8 ug/ml by CLSI M27-A3 method; format: functional; settings: read-out: GI; procedure, shortened: as §1
Candida albicans [22] = assay: Antifungal activity against Candida albicans CAI4 expressing delta-cph1 (CPH1) gene assessed as growth inhibition at by CLSI M27-A3 method; format: functional
Candida albicans [23] = assay: Inhibition of cell adhesion of compound pre-treated Candida albicans CAI4 expressing delta-efg1 (EFG1) gene to human Caco2 cells assessed as cell adhesion level at 8 ug/ml pre-incubated for 18 hrs by colony counting method (reference value: 2.6 +/- 2.33%); format: functional, Caco-2; design: scale not given: the % may be the effect or the level left

MIC90 (Candida albicans [14])	MIC90 (Candida albicans [22])	SMILES	inhibition of growth at 0.25 µg/mL (Candida albicans [2])	Activity (Candida albicans [3])	inhibition of growth at 2 µg/mL (Candida albicans [4])	Activity (Candida albicans [6])	inhibition of growth at 2 µg/mL (Candida albicans [7])	inhibition of growth at 0.25 µg/mL (Candida albicans [8])	inhibition of growth at 8 µg/mL (Candida albicans [9])	inhibition of growth at 0.5 µg/mL (Candida albicans [10])	inhibition of growth at 4 µg/mL (Candida albicans [11])	inhibition of growth at 8 µg/mL (Candida albicans [13])	Activity (Candida albicans [15])	inhibition of growth at 16 µg/mL (Candida albicans [17])	Activity (Candida albicans [18])	inhibition of growth at 2 µg/mL (Candida albicans [19])	inhibition of growth at 1 µg/mL (Candida albicans [20])	inhibition of growth at 8 µg/mL (Candida albicans [21])	Activity (Candida albicans [23])	also measured
4 µg/mL (≈ 9.45 µM)	4 µg/mL (≈ 9.45 µM)	NNc1ccc(S(=O)(=O)C(Cl)(Br)Br)cc1[N+](=O)[O-]	98.6%	0.78%	100%	1.6%	100%	20%	99.4%	98.8%	99.3%	100%	0.45%	99.8%	0.75%	99.7%	98.8%	100%		fold change (FC) (Candida albicans [1]): 10.83; fold change (FC) (Candida albicans [5]): 8.72; fold change (FC) (Candida albicans [12]): 10.27; Activity (Candida albicans [16]): 0.91%
16 µg/mL (≈ 41.7 µM)	16 µg/mL (≈ 41.7 µM)	O=[N+]([O-])c1cc(S(=O)(=O)C(Cl)(Cl)Br)ccc1Cl	96.7%	0.48%	98.8%	0.68%	98.9%	97.4%	99.8%	98.8%	99.3%	99.5%	0.36%	99.8%	1.26%	98.9%	98.7%	99.4%	1.13%	

SMILES	MIC90 (Candida albicans [14])	MIC90 (Candida albicans [22])	inhibition of growth at 0.25 µg/mL (Candida albicans [2])	Activity (Candida albicans [3])	inhibition of growth at 2 µg/mL (Candida albicans [4])	Activity (Candida albicans [6])	inhibition of growth at 2 µg/mL (Candida albicans [7])	inhibition of growth at 0.25 µg/mL (Candida albicans [8])	inhibition of growth at 8 µg/mL (Candida albicans [9])	inhibition of growth at 0.5 µg/mL (Candida albicans [10])	inhibition of growth at 4 µg/mL (Candida albicans [11])	inhibition of growth at 8 µg/mL (Candida albicans [13])	Activity (Candida albicans [15])	inhibition of growth at 16 µg/mL (Candida albicans [17])	Activity (Candida albicans [18])	inhibition of growth at 2 µg/mL (Candida albicans [19])	inhibition of growth at 1 µg/mL (Candida albicans [20])	inhibition of growth at 8 µg/mL (Candida albicans [21])	Activity (Candida albicans [23])	also measured
O=[N+]([O-])c1cc(S(=O)(=O)C(Cl)Cl)ccc1Cl	16 µg/mL (≈ 52.5 µM)	16 µg/mL (≈ 52.5 µM)	91.8%	2.28%	99.1%	1.19%	99%	97.7%	99.3%	99%	98.5%	99.3%		99.4%	2.24%	99.4%	98.8%	99.4%	1.18%	
